Results taken from ChEMBL document CHEMBL1158989, “Synthesis and evaluation of hydroxylated flavones and related compounds as potential inhibitors of the protein-tyrosine kinase p56lck” (J Nat Prod, 1991).
≈ marks a conversion by molar mass, not a printed value.

Experiment: Inhibition of bovine thymus p56LCK-catalyzed phosphorylation of angiotensin 1 by SDS-PAGE
Set-up: species or system Bos taurus
Procedure, shortened: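 p56lck partially purified from bovine thymus (DEAE-cellulose, heparin-agarose, butyl-agarose chromatography). Substrate angiotensin I 1.2 mM with [γ-32P]ATP 50 μM. Reactions held 8% DMSO as inhibitor carrier; DMSO-only controls. Inhibitors tested at seven concentrations, 0.8 to 800 μg/ml. IC50 read graphically as half-maximal inhibition relative to DMSO controls.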
In the case of `O=c1cc(-c2cccc(O)c2)oc2cccc(O)c12`, the IC50 is reported as 80 mg/L (≈ 315 µM).
Compound `CC(C)(C)[Si](C)(C)Oc1ccc(-c2cc(=O)c3cc(O)ccc3o2)cc1` has an IC50 of 44 mg/L (≈ 119 µM).
Compound `COc1cc(-c2cc(=O)c3ccc(OC(C)=O)cc3o2)cc(OC)c1O` has an IC50 of over 800 mg/L.
`O=c1cc(-c2cccc(O)c2)oc2ccc(O)cc12` gave an IC50 of 4 mg/L (≈ 15.7 µM).
With `O=c1cc(-c2cccc(O)c2)oc2cc(O)ccc12` the IC50 was 10 mg/L (≈ 39.3 µM).
For `COc1cc(-c2cc(=O)c3cc(O)ccc3o2)cc(OC)c1O`, the IC50 was 41 mg/L (≈ 130 µM).
For `COc1ccc2c(=O)cc(-c3cc(OC)c(OC)c(OC)c3)oc2c1`, the IC50 was over 800 mg/L.
In the case of `O=c1cc(-c2ccccc2)oc2cc(O)ccc12` [7-HYDROXYFLAVONE], the IC50 is reported as 80 mg/L (≈ 336 µM).
`O=c1cc(-c2ccccc2)oc2c(O)c(O)ccc12` [7,8-DIHYDROXYFLAVONE] gave an IC50 of 80 mg/L (≈ 315 µM).
Work on `O=c1cc(-c2ccc(O)cc2)oc2ccccc12` yielded an IC50 of 120 mg/L (≈ 504 µM).
Work on `COc1cc(O)c2c(=O)cc(-c3ccc(O)cc3)oc2c1` [GENKWANIN] yielded an IC50 of 80 mg/L (≈ 281 µM).
In the case of `CC(C)(C)[Si](C)(C)Oc1ccc(-c2cc(=O)c3ccc(O)cc3o2)cc1`, the IC50 is reported as 360 mg/L (≈ 977 µM).
`COc1cc(-c2cc(=O)c3ccc(OC(C)=O)c(OC(C)=O)c3o2)cc(OC)c1O[Si](C)(C)C(C)(C)C` showed an IC50 of over 800 mg/L.
Compound `O=c1cc(-c2ccc(O)c(O)c2)oc2cc(O)cc(O)c12` [LUTEOLIN] has an IC50 of 10 mg/L (≈ 34.9 µM).
`COc1cc(-c2cc(=O)c3ccc(O)c(O)c3o2)cc(OC)c1OC` gave an IC50 of 136 mg/L (≈ 395 µM).
In the case of `COc1cc(-c2cc(=O)c3cc(O)ccc3o2)cc(OC)c1O[Si](C)(C)C(C)(C)C`, the IC50 is reported as 160 mg/L (≈ 373 µM).
In the case of `COc1cc(-c2cc(=O)c3ccc(O)cc3o2)cc(OC)c1O`, the IC50 is reported as 400 mg/L (≈ 1270 µM).
`O=c1cc(-c2cccc(O)c2)oc2c(O)c(O)ccc12` gave an IC50 of 48 mg/L (≈ 178 µM).
`O=c1cc(-c2ccc(O)cc2)oc2cc(O)ccc12` showed an IC50 of 43 mg/L (≈ 169 µM).
In the case of `O=c1cc(-c2ccccc2)oc2cc(O)cc(O)c12` [CHRYSIN], the IC50 is reported as 5 mg/L (≈ 19.7 µM).
Work on `COc1cc(-c2cc(=O)c3ccc(O)cc3o2)cc(OC)c1OC` yielded an IC50 of over 800 mg/L.
For `O=c1cc(-c2ccc(O)cc2)oc2cccc(O)c12`, the IC50 was 4 mg/L (≈ 15.7 µM).
`COc1cc(-c2cc(=O)c3ccc(O)cc3o2)cc(OC)c1O[Si](C)(C)C(C)(C)C` gave an IC50 of 656 mg/L (≈ 1530 µM).
`O=c1cc(-c2ccc(OCc3ccccc3)cc2)oc2cccc(O)c12` showed an IC50 of over 800 mg/L.
Compound `O=c1cc(-c2ccc(O)cc2)oc2cc(O)cc(O)c12` [APIGENIN] has an IC50 of 4 mg/L (≈ 14.8 µM).
With `O=c1cc(-c2ccc(OCc3ccccc3)cc2)oc2cc(O)ccc12` the IC50 was 664 mg/L (≈ 1930 µM).
`COc1cc(-c2cc(=O)c3ccccc3o2)cc(OC)c1O` showed an IC50 of 7.7 mg/L (≈ 25.8 µM).
For `COc1cc(-c2oc3cc(O)cc(O)c3c(=O)c2O)cc(OC)c1O` [SYRINGETIN], the IC50 was 24 mg/L (≈ 69.3 µM).
Work on `COc1cc(-c2cc(=O)c3cc(O)ccc3o2)cc(OC)c1OC` yielded an IC50 of 20 mg/L (≈ 60.9 µM).
`O=c1c(O)c(-c2ccc(O)c(O)c2)oc2cc(O)cc(O)c12` [QUERCETIN] showed an IC50 of 4 mg/L (≈ 13.2 µM).
Compound `O=c1c(O)c(-c2cc(O)cc(O)c2)oc2cc(O)cc(O)c12` has an IC50 of 30 mg/L (≈ 99.3 µM).
In the case of `COc1cc(-c2cc(=O)c3ccc(OC(C)=O)cc3o2)cc(OC)c1O[Si](C)(C)C(C)(C)C`, the IC50 is reported as over 800 mg/L.
With `O=c1c(O)c(-c2ccc(O)c(O)c2)oc2cc(O)ccc12` [FISETIN] the IC50 was 4 mg/L (≈ 14 µM).
Compound `O=c1c(O)c(-c2ccccc2)oc2cc(O)cc(O)c12` [GALANGIN] has an IC50 of 80 mg/L (≈ 296 µM).
Compound `O=c1cc(-c2ccc(O)cc2)oc2ccc(O)cc12` has an IC50 of 30 mg/L (≈ 118 µM).
With `COc1ccc2oc(-c3cc(OC)c(OC)c(OC)c3)cc(=O)c2c1` the IC50 was over 800 mg/L.
Compound `COc1cc(-c2cc(=O)c3ccc(O)c(O)c3o2)cc(OC)c1O[Si](C)(C)C(C)(C)C` has an IC50 of 40 mg/L (≈ 90 µM).
